# Reference: ChEMBL document CHEMBL1671632, “Genetic basis of multidrug resistance in Acinetobacter baumannii clinical isolates at a tertiary medical center in Pennsylvania” (2008)
# What was measured:
# Acinetobacter baumannii [1] = test: Antimicrobial activity against multidrug-resistant Acinetobacter baumannii assessed as resistant isolates by disk diffusion method; format: functional
# Outline: (§1)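 Standard disk diffusion was done on Mueller-Hinton agar with ampicillin-sulbactam, ceftazidime, cefepime, meropenem, tobramycin, gentamicin, ciprofloxacin and tetracycline. Isolates were called susceptible or resistant using CLSI breakpoints.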
# Acinetobacter baumannii [2] = test: Antimicrobial activity against multidrug-resistant Acinetobacter baumannii assessed as resistant isolates by disk diffusion method in presence of beta-lactamase inhibitor Sulbactam; format: functional; outline: as §1
# Acinetobacter baumannii [3] = test: Antimicrobial activity against Acinetobacter baumannii AB026 transformant harboring bla-OXA-23 gene by Etest method; format: functional
# Acinetobacter baumannii [4] = test: Antimicrobial activity against Acinetobacter baumannii HE130 lacking bla-OXA-23 gene by Etest method
# Acinetobacter baumannii [5] = test: Antimicrobial activity against multidrug-resistant Acinetobacter baumannii expressing aph(3')-Vla gene by Etest method; format: functional
# Acinetobacter baumannii [6] = test: Antimicrobial activity against multidrug-resistant Acinetobacter baumannii expressing armA gene by Etest method; format: functional
# Acinetobacter baumannii [7] = test: Antimicrobial activity against multidrug-resistant Acinetobacter baumannii expressing aac(6')-1b gene by Etest method; format: functional
# Acinetobacter baumannii [8] = test: Antimicrobial activity against multidrug-resistant Acinetobacter baumannii by Etest method; format: functional
# Acinetobacter baumannii [9] = test: Antimicrobial activity against Acinetobacter baumannii AB017 transformant harboring bla-OXA-23 gene by Etest method; format: functional
# Acinetobacter baumannii [10] = test: Antimicrobial activity against multidrug-resistant Acinetobacter baumannii expressing armA and bla oxa-23 gene assessed as resistant isolates by disk diffusion method; format: functional; outline: as §1
molecule,measurement,setting,value
CN(C)[C@@H]1C(O)=C(C(N)=O)C(=O)[C@@]2(O)C(O)=C3C(=O)c4c(O)cccc4[C@@](C)(O)[C@H]3C[C@@H]12 [TETRACYCLINE],Activity,Acinetobacter baumannii [1],79.6%
O=C(O)c1cn(C2CC2)c2cc(N3CCNCC3)c(F)cc2c1=O [CIPROFLOXACIN],Activity,Acinetobacter baumannii [1],95.9%
CC1(C)S[C@@H]2[C@H](NC(=O)[C@H](N)c3ccccc3)C(=O)N2[C@H]1C(=O)O [AMPICILLIN],Activity,Acinetobacter baumannii [2],40.8%
C[C@@H](O)[C@H]1C(=O)N2C(C(=O)O)=C(S[C@@H]3CN[C@H](C(=O)N(C)C)C3)[C@H](C)[C@H]12 [MEROPENEM],MIC,Acinetobacter baumannii [3],6 µg/mL
same,Activity,Acinetobacter baumannii [1],22.4%
same,MIC,Acinetobacter baumannii [4],0.125 µg/mL
NC[C@H]1O[C@H](O[C@H]2[C@H](O)[C@@H](O[C@H]3O[C@H](CO)[C@@H](O)[C@H](N)[C@H]3O)[C@H](N)C[C@@H]2N)[C@H](N)C[C@@H]1O [TOBRAMYCIN],Activity,Acinetobacter baumannii [1],61.2%
NCC[C@H](O)C(=O)N[C@@H]1C[C@H](N)[C@@H](O[C@H]2O[C@H](CN)[C@@H](O)[C@H](O)[C@H]2O)[C@H](O)[C@H]1O[C@H]1O[C@H](CO)[C@@H](O)[C@H](N)[C@H]1O [AMIKACIN],MIC,Acinetobacter baumannii [5],12 µg/mL
same,Activity,Acinetobacter baumannii [1],36.7%
same,MIC,Acinetobacter baumannii [6],> 256 µg/mL
same,MIC,Acinetobacter baumannii [7],2 µg/mL
same,MIC,Acinetobacter baumannii [8],128 µg/mL
C[C@@H](O)[C@H]1C(=O)N2C(C(=O)O)=C(SCCNC=N)C[C@H]12 [IMIPENEM ANHYDROUS],MIC,Acinetobacter baumannii [9],4 µg/mL
same,MIC,Acinetobacter baumannii [4],0.5 µg/mL
same,Activity,Acinetobacter baumannii [10],18.4%
GENTAMICIN,Percent resistant isolates,Acinetobacter baumannii [1],77.6%
CC(C)(O/N=C(\C(=O)N[C@@H]1C(=O)N2C(C(=O)[O-])=C(C[n+]3ccccc3)CS[C@H]12)c1csc(N)n1)C(=O)O [CEFTAZIDIME],Activity,Acinetobacter baumannii [1],87.8%
CO/N=C(\C(=O)N[C@@H]1C(=O)N2C(C(=O)[O-])=C(C[N+]3(C)CCCC3)CS[C@H]12)c1csc(N)n1 [CEFEPIME],Activity,Acinetobacter baumannii [1],79.6%
